16 compounds from ChEMBL document CHEMBL4680074, “Structure and Property Guided Design in the Identification of PRMT5 Tool Compound EPZ015666” (ACS Med Chem Lett, 2016) can be followed below.

The target of one data set is PRMT5/MEP50 complex (Homo sapiens, UniProt O14744). The data set can be described thus: Inhibition of human full length FLAG-tagged PRMT5/human His6-tagged MEP50 expressed in baculovirus-infected Sf9 cells assessed as reduction in tritium incorporation into peptide substrate using human Histone H4 (1 to 15 residues) and [3H]SAM as substrate preincubated with enzyme and H4 for 30 mins followed by [3H]SAM addition and measured after 120 mins by radioactive flashplate assay.

In data set [1] the target is Protein arginine N-methyltransferase 5 (Homo sapiens, UniProt O14744). The data set can be described thus: Inhibition of PRMT5 in human Z138 cells assessed as reduction in symmetrical dimethylation of arginine containing substrate using SmD3 as substrate incubated for 4 days by In-cell western assay. In kind it is cell-based.
The next data set has as its system Z-138. The data set can be described thus: Antiproliferative activity against human Z138 cells incubated for 5 days by cell titer-glo assay. In kind it is functional, cell-based. The conditions noted are these: Z-138, 120 h. For orientation: Cellular ATP, detected with luciferase, serves as a proxy for viable cell number.
The nature of data set [2]: Time during which unbound drug concentration exceeds IC90 for inhibition of PRMT5 in human Z138 cells in CD-1 mouse at 100 mg/kg, po. Type of data set: organism-based. The conditions noted are these: in vivo. The method in brief:
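Male CD-1 mice received single oral doses of 10 and 100 mg/kg, and plasma concentration was profiled over time. Unbound concentration was compared with the cellular methyl-mark IC90 after correction for plasma protein binding in mouse plasma. The value is the time this unbound level stayed at or above that IC90.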

Data set [3] is described as follows: Protein binding in CD-1 mouse plasma. In kind it is ADME, cell-free. As to conditions: read-out: PPB (converted).

By IC50 is commonly meant the concentration at which inhibition is half-maximal.

Structures are written as SMILES. Where only a bound is given, the exact number is not on record here.

PRMT5/MEP50 complex, sequence (O14744 whole entry, the tested form may be a part): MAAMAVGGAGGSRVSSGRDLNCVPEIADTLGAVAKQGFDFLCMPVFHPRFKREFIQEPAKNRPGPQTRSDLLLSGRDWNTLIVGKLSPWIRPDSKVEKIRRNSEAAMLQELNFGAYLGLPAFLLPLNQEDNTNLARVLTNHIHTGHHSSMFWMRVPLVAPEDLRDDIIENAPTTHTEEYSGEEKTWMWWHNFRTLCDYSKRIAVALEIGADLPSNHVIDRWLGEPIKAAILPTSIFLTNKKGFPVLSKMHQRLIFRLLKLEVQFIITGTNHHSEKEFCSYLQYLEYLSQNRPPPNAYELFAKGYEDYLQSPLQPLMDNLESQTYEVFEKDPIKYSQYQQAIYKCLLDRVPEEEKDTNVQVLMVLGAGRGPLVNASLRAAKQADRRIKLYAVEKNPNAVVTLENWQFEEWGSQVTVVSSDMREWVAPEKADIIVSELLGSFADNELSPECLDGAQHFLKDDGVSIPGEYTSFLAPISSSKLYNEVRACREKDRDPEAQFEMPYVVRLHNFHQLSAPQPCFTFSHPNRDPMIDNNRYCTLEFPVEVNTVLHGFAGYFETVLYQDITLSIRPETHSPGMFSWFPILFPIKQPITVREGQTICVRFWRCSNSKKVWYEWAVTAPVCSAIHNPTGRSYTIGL
PRMT5/MEP50 complex, sequence (Q9BQA1 whole entry, further chain, the tested form may be a part): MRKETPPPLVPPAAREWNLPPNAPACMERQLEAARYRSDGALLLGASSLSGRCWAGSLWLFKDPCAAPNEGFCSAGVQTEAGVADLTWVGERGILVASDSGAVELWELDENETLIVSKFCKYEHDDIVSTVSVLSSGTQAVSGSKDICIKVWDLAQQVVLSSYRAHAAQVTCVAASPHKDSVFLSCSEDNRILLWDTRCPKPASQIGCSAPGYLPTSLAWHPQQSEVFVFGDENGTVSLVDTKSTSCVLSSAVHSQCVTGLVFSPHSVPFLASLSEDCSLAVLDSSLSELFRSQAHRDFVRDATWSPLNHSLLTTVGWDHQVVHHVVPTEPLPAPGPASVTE
Protein arginine N-methyltransferase 5, sequence (O14744 whole entry): as the sequence (O14744 whole entry, the tested form may be a part) above

Regarding `OC(COc1cccc(CNC2CCCC2)c1)CN1CCc2ccccc2C1` (stereo not given), the IC50 on PRMT5/MEP50 complex is 326 nM.
As to `OC(COc1cccc(CNC2CCCC2)c1)CN1Cc2ccccc2C1` (stereo not given), the IC50 at PRMT5/MEP50 complex stood at 7450 nM.
In the case of `Cn1cnc2ccc(-c3ccnc(NCC(O)CN4CCc5ccccc5C4)c3)cc21` (stereo not given), the IC50 in data set [1] was determined as 180 nM; at PRMT5/MEP50 complex it was 33 nM; in the data set on Z-138 it was 2100 nM.
The corresponding values for `O=C(NC[C@@H](O)CN1CCc2ccccc2C1)c1cccc(-c2ccccn2)c1` are 406 nM, 95 nM and 18700 nM.
In the case of `O=C(NC[C@H](O)CN1CCc2ccccc2C1)c1cccc(NC2CCOCC2)c1`, the IC50 was 13 nM in data set [1], 18 nM on PRMT5/MEP50 complex and 384 nM in the data set on Z-138.
On to `O=C(COc1cccc2cccnc12)NC[C@@H](O)CN1CCc2ccccc2C1`, for which the values for the IC50 (in data set [1]; on PRMT5/MEP50 complex; with Z-138) were 16 nM, 11 nM and 451 nM, respectively.
For `O=C(COc1cccc2cccnc12)NC[C@H](O)CN1CCc2ccccc2C1`, the IC50 in data set [1] was found to be 327 nM; on PRMT5/MEP50 complex it was 144 nM; in the data set on Z-138, 12600 nM.
On the same counts, the results for `O=C(NC[C@H](O)CN1CCc2ccccc2C1)c1cccc(-c2ccccn2)c1` are 32 nM, 13 nM and 890 nM.
With `Cn1cnc2ccc(-c3cccc(OCC(O)CN4CCc5ccccc5C4)c3)cc21` (stereo not given), the IC50 in data set [1] was 435 nM; at PRMT5/MEP50 complex it was 73 nM; in the data set on Z-138, 4260 nM.
On to `COc1cc2c(cc1OC)CN(CC(O)COc1cccc(CNC3CCCC3)c1)CC2` (stereo not given), for which the IC50 on PRMT5/MEP50 complex is greater than 50000 nM.
Compound `O=C(NC[C@H](O)CN1CCc2ccccc2C1)c1cc(NC2COC2)ncn1` came in with a Time in data set [2] of 12 h. The fraction unbound in data set [3] was 0.7.
Compound `O=C(NC[C@H](O)CN1CCc2ccccc2C1)c1ccnc(NC2CCC2)c1` gave an IC50 in the data set on Z-138 of 62 nM.
Turning to `CN(Cc1ccccc1)CC(O)COc1cccc(CNC2CCCC2)c1` (stereo not given), the IC50 at PRMT5/MEP50 complex amounted to 26800 nM.
For `OC(COc1cccc(CNC2CCCC2)c1)CN1CCc2ccncc2C1` (stereo not given), the IC50 at PRMT5/MEP50 complex is greater than 50000 nM.
On to `O=C(COc1cccc2cccnc12)NCC(O)CN1CCc2ccccc2C1` (racemic), for which the IC50 amounted to 36 nM in data set [1], 23 nM at PRMT5/MEP50 complex and 428 nM in the data set with Z-138.
In the case of `O=C(NCC(O)CN1CCc2ccccc2C1)c1cccc(-c2ccccn2)c1` (racemic), the concentration for half-maximal inhibition (IC50) was 37 nM in data set [1], 13 nM at PRMT5/MEP50 complex and 1680 nM with Z-138.
